According to ChEMBL document CHEMBL4689842, “EUbOPEN Chemogenomics Library wave 1” (2021):

Key:
Format in all cases: toxicity, cell-based
Fibroblast = experiment: Multiplex assay against human fibroblast
Outline: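 Per cents of healthy-nucleus cells form the tubulin, mitochondrial-mass and membrane-permeability phenotype values. Live cells were stained at seeding with Hoechst33342, BioTracker Green Microtubule Cytoskeleton Dye, MitoTracker Red and Annexin V Alexa Fluor 680. After compound addition they were imaged on a CQ1 microscope at 37°C and 5% CO2, and CellPathfinder machine-learning gating split them into Hoechst high-intensity objects or normal cells, normal cells into healthy, pyknosed or fragmented nuclei, and pyknosed cells into mitotic or apoptotic.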

HEK-293T = experiment: Incucyte cell viability with HEK293T; conditions: human, 10 µM, compound concentration 10 uM; further: filed as whole numbers so only -1 and 0 and 1 occur
U2OS = experiment: Incucyte cell viability with U2OS; conditions: human, 10 µM, compound concentration 10 uM; further: filed as whole numbers so only -1 and 0 and 1 occur
[1] = 12 h, 1 µM, compound concentration 1 uM, replicate 1
[2] = 12 h, 1 µM, compound concentration 1 uM, replicate 2
[3] = 12 h, 10 µM, compound concentration 10 uM, replicate 1
[4] = 12 h, 10 µM, compound concentration 10 uM, replicate 2
[5] = 24 h, 1 µM, compound concentration 1 uM, replicate 1
[6] = 24 h, 1 µM, compound concentration 1 uM, replicate 2
[7] = 24 h, 10 µM, compound concentration 10 uM, replicate 1
[8] = 24 h, 10 µM, compound concentration 10 uM, replicate 2
[9] = 48 h, 1 µM, compound concentration 1 uM, replicate 1
[10] = 48 h, 1 µM, compound concentration 1 uM, replicate 2
[11] = 48 h, 10 µM, compound concentration 10 uM, replicate 1
[12] = 48 h, 10 µM, compound concentration 10 uM, replicate 2
[13] = 6 h, replicate number 1, timepoint 6 hours
[14] = 12 h, replicate number 1, timepoint 12 hours
[15] = 18 h, replicate number 1, timepoint 18 hours
[16] = 24 h, replicate number 1, timepoint 24 hours

COc1ccc(NS(=O)(=O)c2sc3ccc(Cl)cc3c2C)cc1N1CCNCC1.Cl
Population Apoptotic (%) (Fibroblast; [1]): 50% | Population Fragmented Nuclei (%) (Fibroblast; [1]): 25% | Population Healthy Nuclei (%) (Fibroblast; [1]): 38% | Population Hoechst High Intensity Objects (%) (Fibroblast; [1]): 10% | Population Membrane Permeable-Phenotype (%) (Fibroblast; [1]): 30% | Population Mitochondria Different-Phenotype (%) (Fibroblast; [1]): 4% | Population Mitotic Cells (%) (Fibroblast; [1]): 50% | Population Normal (%) (Fibroblast; [1]): 89% | Population Pyknosed Nuclei (%) (Fibroblast; [1]): 35% | Population Tubulin-Different-Phenotype (%) (Fibroblast; [1]): 30% | Total Cell Count (Fibroblast; [1]): 125 | Population Apoptotic (%) (Fibroblast; [2]): 28% | Population Fragmented Nuclei (%) (Fibroblast; [2]): 13% | Population Healthy Nuclei (%) (Fibroblast; [2]): 69% | Population Hoechst High Intensity Objects (%) (Fibroblast; [2]): 12% | Population Membrane Permeable-Phenotype (%) (Fibroblast; [2]): 0% | Population Mitochondria Different-Phenotype (%) (Fibroblast; [2]): 26% | Population Mitotic Cells (%) (Fibroblast; [2]): 71% | Population Normal (%) (Fibroblast; [2]): 87% | Population Pyknosed Nuclei (%) (Fibroblast; [2]): 16% | Population Tubulin-Different-Phenotype (%) (Fibroblast; [2]): 10% | Total Cell Count (Fibroblast; [2]): 69 | Population Apoptotic (%) (Fibroblast; [3]): 75% | Population Fragmented Nuclei (%) (Fibroblast; [3]): 33% | Population Healthy Nuclei (%) (Fibroblast; [3]): 47% | Population Hoechst High Intensity Objects (%) (Fibroblast; [3]): 22% | Population Membrane Permeable-Phenotype (%) (Fibroblast; [3]): 1% | Population Mitochondria Different-Phenotype (%) (Fibroblast; [3]): 40% | Population Mitotic Cells (%) (Fibroblast; [3]): 24% | Population Normal (%) (Fibroblast; [3]): 77% | Population Pyknosed Nuclei (%) (Fibroblast; [3]): 19% | Population Tubulin-Different-Phenotype (%) (Fibroblast; [3]): 88% | Total Cell Count (Fibroblast; [3]): 217 | Population Apoptotic (%) (Fibroblast; [4]): 61% | Population Fragmented Nuclei (%) (Fibroblast; [4]): 14% | Population Healthy Nuclei (%) (Fibroblast; [4]): 56% | Population Hoechst High Intensity Objects (%) (Fibroblast; [4]): 4% | Population Membrane Permeable-Phenotype (%) (Fibroblast; [4]): 25% | Population Mitochondria Different-Phenotype (%) (Fibroblast; [4]): 100% | Population Mitotic Cells (%) (Fibroblast; [4]): 38% | Population Normal (%) (Fibroblast; [4]): 95% | Population Pyknosed Nuclei (%) (Fibroblast; [4]): 29% | Population Tubulin-Different-Phenotype (%) (Fibroblast; [4]): 94% | Total Cell Count (Fibroblast; [4]): 49 | Population Apoptotic (%) (Fibroblast; [5]): 40% | Population Fragmented Nuclei (%) (Fibroblast; [5]): 26% | Population Healthy Nuclei (%) (Fibroblast; [5]): 52% | Population Hoechst High Intensity Objects (%) (Fibroblast; [5]): 11% | Population Membrane Permeable-Phenotype (%) (Fibroblast; [5]): 25% | Population Mitochondria Different-Phenotype (%) (Fibroblast; [5]): 3% | Population Mitotic Cells (%) (Fibroblast; [5]): 60% | Population Normal (%) (Fibroblast; [5]): 88% | Population Pyknosed Nuclei (%) (Fibroblast; [5]): 20% | Population Tubulin-Different-Phenotype (%) (Fibroblast; [5]): 42% | Total Cell Count (Fibroblast; [5]): 136 | Population Apoptotic (%) (Fibroblast; [6]): 33% | Population Fragmented Nuclei (%) (Fibroblast; [6]): 10% | Population Healthy Nuclei (%) (Fibroblast; [6]): 77% | Population Hoechst High Intensity Objects (%) (Fibroblast; [6]): 3% | Population Membrane Permeable-Phenotype (%) (Fibroblast; [6]): 5% | Population Mitochondria Different-Phenotype (%) (Fibroblast; [6]): 13% | Population Mitotic Cells (%) (Fibroblast; [6]): 66% | Population Normal (%) (Fibroblast; [6]): 96% | Population Pyknosed Nuclei (%) (Fibroblast; [6]): 12% | Population Tubulin-Different-Phenotype (%) (Fibroblast; [6]): 5% | Total Cell Count (Fibroblast; [6]): 67 | Population Apoptotic (%) (Fibroblast; [7]): 72% | Population Fragmented Nuclei (%) (Fibroblast; [7]): 23% | Population Healthy Nuclei (%) (Fibroblast; [7]): 51% | Population Hoechst High Intensity Objects (%) (Fibroblast; [7]): 25% | Population Membrane Permeable-Phenotype (%) (Fibroblast; [7]): 9% | Population Mitochondria Different-Phenotype (%) (Fibroblast; [7]): 50% | Population Mitotic Cells (%) (Fibroblast; [7]): 27% | Population Normal (%) (Fibroblast; [7]): 74% | Population Pyknosed Nuclei (%) (Fibroblast; [7]): 25% | Population Tubulin-Different-Phenotype (%) (Fibroblast; [7]): 80% | Total Cell Count (Fibroblast; [7]): 226 | Population Apoptotic (%) (Fibroblast; [8]): 68% | Population Fragmented Nuclei (%) (Fibroblast; [8]): 16% | Population Healthy Nuclei (%) (Fibroblast; [8]): 47% | Population Hoechst High Intensity Objects (%) (Fibroblast; [8]): 2% | Population Membrane Permeable-Phenotype (%) (Fibroblast; [8]): 55% | Population Mitochondria Different-Phenotype (%) (Fibroblast; [8]): 97% | Population Mitotic Cells (%) (Fibroblast; [8]): 32% | Population Normal (%) (Fibroblast; [8]): 97% | Population Pyknosed Nuclei (%) (Fibroblast; [8]): 35% | Population Tubulin-Different-Phenotype (%) (Fibroblast; [8]): 91% | Total Cell Count (Fibroblast; [8]): 51 | Population Apoptotic (%) (Fibroblast; [9]): 66% | Population Fragmented Nuclei (%) (Fibroblast; [9]): 38% | Population Healthy Nuclei (%) (Fibroblast; [9]): 47% | Population Hoechst High Intensity Objects (%) (Fibroblast; [9]): 20% | Population Membrane Permeable-Phenotype (%) (Fibroblast; [9]): 17% | Population Mitochondria Different-Phenotype (%) (Fibroblast; [9]): 0% | Population Mitotic Cells (%) (Fibroblast; [9]): 33% | Population Normal (%) (Fibroblast; [9]): 79% | Population Pyknosed Nuclei (%) (Fibroblast; [9]): 14% | Population Tubulin-Different-Phenotype (%) (Fibroblast; [9]): 21% | Total Cell Count (Fibroblast; [9]): 134 | Population Apoptotic (%) (Fibroblast; [10]): 100% | Population Fragmented Nuclei (%) (Fibroblast; [10]): 53% | Population Healthy Nuclei (%) (Fibroblast; [10]): 45% | Population Hoechst High Intensity Objects (%) (Fibroblast; [10]): 25% | Population Membrane Permeable-Phenotype (%) (Fibroblast; [10]): 9% | Population Mitochondria Different-Phenotype (%) (Fibroblast; [10]): 1% | Population Mitotic Cells (%) (Fibroblast; [10]): 0% | Population Normal (%) (Fibroblast; [10]): 74% | Population Pyknosed Nuclei (%) (Fibroblast; [10]): 1% | Population Tubulin-Different-Phenotype (%) (Fibroblast; [10]): 49% | Total Cell Count (Fibroblast; [10]): 219 | Population Apoptotic (%) (Fibroblast; [11]): 86% | Population Fragmented Nuclei (%) (Fibroblast; [11]): 33% | Population Healthy Nuclei (%) (Fibroblast; [11]): 44% | Population Hoechst High Intensity Objects (%) (Fibroblast; [11]): 42% | Population Membrane Permeable-Phenotype (%) (Fibroblast; [11]): 10% | Population Mitochondria Different-Phenotype (%) (Fibroblast; [11]): 46% | Population Mitotic Cells (%) (Fibroblast; [11]): 13% | Population Normal (%) (Fibroblast; [11]): 57% | Population Pyknosed Nuclei (%) (Fibroblast; [11]): 21% | Population Tubulin-Different-Phenotype (%) (Fibroblast; [11]): 73% | Total Cell Count (Fibroblast; [11]): 191 | Population Apoptotic (%) (Fibroblast; [12]): 93% | Population Fragmented Nuclei (%) (Fibroblast; [12]): 34% | Population Healthy Nuclei (%) (Fibroblast; [12]): 26% | Population Hoechst High Intensity Objects (%) (Fibroblast; [12]): 24% | Population Membrane Permeable-Phenotype (%) (Fibroblast; [12]): 22% | Population Mitochondria Different-Phenotype (%) (Fibroblast; [12]): 54% | Population Mitotic Cells (%) (Fibroblast; [12]): 6% | Population Normal (%) (Fibroblast; [12]): 75% | Population Pyknosed Nuclei (%) (Fibroblast; [12]): 39% | Population Tubulin-Different-Phenotype (%) (Fibroblast; [12]): 72% | Total Cell Count (Fibroblast; [12]): 111 | Growth Rate (HEK-293T; 0 h, replicate number 2, timepoint 0 hours): 1 | Growth Rate (HEK-293T; [13]): 0 | Growth Rate (HEK-293T; [14]): 0 | Growth Rate (HEK-293T; [15]): 0 | Growth Rate (HEK-293T; [16]): 0 | Growth Rate (U2OS; [13]): 0 | Growth Rate (U2OS; [14]): 0 | Growth Rate (U2OS; [15]): 0 | Growth Rate (U2OS; [16]): 0
